# Only some compounds are listed: those with a hit (about 2.1% of all), similar ones and a draw of the others.
# SF-1 act: activators of human nuclear receptor SF-1 | AID 522 | CHO-K1 Gal4-SF-1 LBD luciferase reporter; % increase over DMSO SF-1-specific signal | 65,000 compounds, 1.9% hits | activation, % at 10 µM;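 active means activation above the mean activation of all tested compounds plus 3 SD, cut at about 50% in these data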
#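 Material: Gal4–SF-1 LBD one-hybrid luciferase reporter in CHO-K1 cells | Amount: 4,000 cells per well | Compound dosing: 10 µM single point, 1% DMSO | Schedule: 20 h compound treatment, 37 °C | Measured by: SteadyLite luciferase luminescence | Evaluation: Percent activation versus DMSO | Control set: DMSO-treated SF-1-transfected cells as negative, DMSO-treated mock-transfected cells lacking SF-1 as background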
# TNAP act DEA: human TNAP activation, intermediate phosphate acceptor; purified TNAP, CDP-star luminescence, 100 mM DEA, 30 min; hits give high values; scale: 0 levamisole-inhibited, 1 vehicle-only enzyme; activation factor at 20 µM; 64,000 tested, under 10 active; AID 813;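 active means activation factor of at least 2 at 20 µM, relative to controls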
# Mac1 fbg inh: inhibitors of human CD11b/CD18 binding to fibrinogen. P05107+P11215. K562 CD11b/CD18 adhesion to fibrinogen, ATPlite luminescence; Mn2+ added to activate the integrin. inhibition, % at 10 µM. 93,000 compounds, 0.54% hits;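 active means primary inhibition of 50% or more at 10 µM, then 40% or more on retest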
# Target sequence (P05107 whole entry, looked up, other chains not shown): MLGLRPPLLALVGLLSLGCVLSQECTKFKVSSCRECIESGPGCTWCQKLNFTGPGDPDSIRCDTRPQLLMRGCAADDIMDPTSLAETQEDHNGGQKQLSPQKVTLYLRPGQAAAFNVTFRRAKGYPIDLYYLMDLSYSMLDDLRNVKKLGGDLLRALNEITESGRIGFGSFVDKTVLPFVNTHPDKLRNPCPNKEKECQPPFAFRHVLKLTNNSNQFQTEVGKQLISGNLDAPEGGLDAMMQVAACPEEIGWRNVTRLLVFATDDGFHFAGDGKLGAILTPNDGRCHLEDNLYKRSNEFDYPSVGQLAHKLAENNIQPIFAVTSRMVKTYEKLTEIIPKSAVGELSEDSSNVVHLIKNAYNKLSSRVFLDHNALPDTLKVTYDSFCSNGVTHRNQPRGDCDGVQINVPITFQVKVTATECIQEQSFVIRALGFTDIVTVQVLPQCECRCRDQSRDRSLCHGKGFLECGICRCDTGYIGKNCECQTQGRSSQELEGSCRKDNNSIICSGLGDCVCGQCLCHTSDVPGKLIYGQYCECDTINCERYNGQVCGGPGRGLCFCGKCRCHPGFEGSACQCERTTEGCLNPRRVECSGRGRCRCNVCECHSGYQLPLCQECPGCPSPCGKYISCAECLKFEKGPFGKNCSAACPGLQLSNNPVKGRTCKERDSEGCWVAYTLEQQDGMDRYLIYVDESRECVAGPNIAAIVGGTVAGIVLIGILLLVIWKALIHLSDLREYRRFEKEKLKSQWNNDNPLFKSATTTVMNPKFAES
# Mac1 fbg enh: CD11b/CD18-fibrinogen binding enhancement | P05107+P11215 | 93,000 compounds, 0.07% hits | K562 CD11b/CD18 adhesion to fibrinogen, ATPlite luminescence | activation, % at 10 µM;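 active means 10 µM primary screen giving 50% or more activity, confirmed by 40% or more on retest at that dose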
# MT1-MMP txn act: activates MT1-MMP transcription; HT1080 MT1-MMP promoter luciferase reporter, luminescence, overnight; hits give high values; activation factor at 10 µM; 86,000 compounds, 0.16% hits; AID 750;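 active means activation factor of at least 2 for MT1-MMP transcription at 10 µM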
# RORa activator: RORA (human) activation; 65,000 compounds, 1.5% hits; activation, % at 10 µM; CHO-K1 Gal4-RORA LBD luciferase reporter, luminescence; percent increase over mock-subtracted basal signal; AID 560; P35398;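 active means activation above the mean of all tested compounds plus 3 SD, cut at about 49% in these data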;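 further: 0% = DMSO-treated RORA cells and 100% = added signal equal to DMSO minus mock-transfected cells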
# Active calls of the source: *; / = no result given.
SMILES,SF-1 act,TNAP act DEA,Mac1 fbg inh,Mac1 fbg enh,MT1-MMP txn act,RORa activator
c1ccc(OCc2nc(-c3ccccc3)no2)cc1,55.5*,0.9,18.0,3.3,1.6,39.9
CCc1cc2c(=O)c(-c3ccc4c(c3)OCCO4)coc2cc1OC(=O)c1ccco1,66.2*,0.9,4.0,-1.5,0.6,29.2
O=C(NCC#CC(CCc1ccccc1)OCc1ccccc1)c1ccccc1 (centres undefined),/,/,/,/,1.1,/
Cc1ccccc1CSc1nc(-c2ccccc2)cc(=O)[nH]1,/,/,-1.2,-2.7,/,/
O=S(=O)(Nc1nc2ccccc2nc1NCc1ccco1)c1ccccc1,-8.7,1,11.5,-1.9,1.2,6.6
COc1cccc(-c2cc(C(=O)N3C(C)CCCC3C)no2)c1 (centres undefined),36.1,1,-19.1,1.7,/,66.9*
O=C1c2ccccc2S(=O)(=O)N1Cc1nc2ccccc2s1,-43.0,0.9,-15.2,-1.6,/,-53.7
Cc1ccc(-n2ncc3c(=O)n(-c4ccc(C)c(C)c4)c(C)nc32)cc1,7.2,0.9,-18.6,5.4,1.2,0.2
Cc1cccc(NC(=O)c2cnc3n(c2=O)CCS3)c1,24.4,/,/,/,1.6,75.8*
CCC(=NC(C)c1ccccc1)c1c(O)n(C)c(=O)n(C)c1=O (centres undefined),-28.0,1,70.6*,-5.3,0.9,-24.4
Cc1ccsc1C(=O)Nc1cc(C(C)(C)C)nn1-c1ccccc1,/,/,-5.7,-3.8,/,/
CCC1=C2CC[C@H]3C(=O)N(CC)C(=O)[C@H]3[C@H]2[C@@]2(C)C(=NCCc3c[nH]c4ccccc34)OC(=O)N2C1=O,/,/,/,/,1.2,/
COc1cc(NC(=O)C(C)C)ccc1NC(=O)c1ccco1,53.8*,0.8,5.6,0.5,1.1,44.1
Cc1ccccc1Nc1nc(N)nc(COC(=O)c2cccn2C)n1,65.5*,1,-8.0,-1.6,1.4,60.3*
O=C(COc1ccccc1)N(CCc1ccccc1)c1nc(-c2ccc(F)cc2)cs1,/,/,-12.0,-3.1,/,/
c1ccc(OCCCc2nc(-c3ccncc3)no2)cc1,-4.0,0.9,-3.6,2.3,1,-12.2
CCOc1ccc(C(=O)N/N=C/c2ccc(-c3ccc(S(=O)(=O)Nc4ncccn4)cc3)o2)cc1,/,/,22.0,-2.3,/,/
Cc1ccc(Sc2nc([N+](=O)[O-])nn2C)cc1,/,/,-1.4,3.8,/,/
Cc1csc2nc(CSc3nc4ccccc4o3)cn12,61.3*,0.9,24.2,-2.3,1.7,-5.4
CCN(CC)C(=O)Oc1ccc2c(=O)c(-c3ccc(OC)cc3)coc2c1,71.2*,1,-18.8,5.4,1.3,68.7*
O=C(O)CCn1cc(/C=C\C(=O)c2ccc(Cl)cc2)c(-c2cccc(Br)c2)n1,/,/,53.0*,25.3,/,/
CCNc1nc(N)c(C(=O)c2ccc(Cl)s2)s1,31.4,0.8,-11.8,0.1,1.7,49.8*
CCOc1ccccc1-c1nc(-c2ccc(C)nc2OC)no1,57.7*,0.9,-6.4,-0.1,1.2,36.4
Fc1cccc2sc(N3CCCCC3)nc12,73.2*,0.9,-33.9,1.0,1.4,32.7
O=C(NCCc1ccccc1)/C(=N\O)c1ccccc1,64.0*,0.9,-7.8,-5.9,1.8,14.0
SMILES,SF-1 act,TNAP act DEA,Mac1 fbg inh,Mac1 fbg enh,MT1-MMP txn act,RORa activator
Cc1ccc(C(=O)Nc2nc(C(C)(C)C)cs2)s1,/,/,35.4,-3.7,1.7,/
COc1nc(C)ccc1-c1noc(-c2ccncc2)n1,64.2*,0.9,/,/,1.5,31.1
N#CC1=C(N)NC(SCC(=O)c2ccc(Cl)cc2)=C(C#N)C12CCCC2,/,/,64.0*,-8.0,1.1,/
CCCCC(=O)Nc1cccc(NC(=O)c2ccccc2Br)c1,/,/,-29.9,0.5,/,/
CCCc1nc2ccc(NC(=O)c3ccco3)cc2c(=O)n1Cc1ccc(Cl)cc1,/,/,6.6,-1.1,1.3,/
O=C1C(C=NCc2ccccn2)=C(O)c2ccccc21,54.9*,0.9,/,/,1.7,47.4
O=C(NCC1CCCO1)c1cccs1 (centres undefined),9.7,0.9,-1.4,3.5,1.2,-0.6
Cc1nc2ccccc2c(=O)n1NC(=O)Cc1ccccc1,/,/,/,/,1.1,/
COc1ccc(N=Cc2c(O)[nH]c3ccccc23)cc1,/,/,/,/,1.3,/
O=C(Nc1cccnc1)c1noc2c1CCCC2,25.6,0.9,-12.2,-5.5,1.4,48.6*
O=C(COC(=O)c1cccs1)Nc1nc(-c2ccccc2)cs1,/,/,-10.5,11.1,/,/
O=C(NNC(=O)c1cc(O)c(O)c(O)c1)NC1CCCCC1,/,/,-7.1,-1.7,/,/
COc1cc2c(C#N)c(N3CCN(C)CC3)nc(N)c2c(N)n1,/,/,-8.1,-1.3,1.2,/
O=C(c1cc(-c2ccc(Cl)c(Cl)c2)on1)N1CCN(c2ccccc2)CC1,10.9,1,-8.1,3.7,1.1,-16.0
Cc1ccc2cc(CN(Cc3ccco3)C(=O)c3cccs3)c(=O)[nH]c2c1,44.8,0.8,-26.4,8.0,0.8,76.2*
Cc1cc(CNC(=O)[C@@H]2C[C@H]2[C@@H](NP(=O)(c2ccccc2)c2ccccc2)c2ccccc2)nn1C,/,/,/,/,1.3,/
CC(C)COc1ccc(-c2nnc(-c3ccncc3)o2)cc1,84.9*,0.9,0.9,-2.3,1.8,32.7
Cn1c(C(=O)N2CCc3ccccc3C2)cc2oc3ccccc3c21,57.4*,1,/,/,1.3,21.8
CC(=NC1CCCC1)c1c(C)[nH]n(-c2nc3ccccc3s2)c1=O,70.8*,0.9,-0.4,-3.7,0.8,7.6
Cn1c(SCCCC(=O)c2ccc(F)cc2)nnc1-c1ccncc1,/,/,12.6,-0.4,1.3,/
c1ccc(CCc2nc(-c3ccccc3)no2)cc1,/,/,/,/,1.3,/
CCN(CC)c1ccc(/C=C2\CCC(/C=N/NC(=O)c3ccc(=O)n(C)c3)=C2N2CCOCC2)cc1,/,/,-6.6,15.8,/,/
COC(=O)[C@@H](N)CS,/,/,/,/,1.1,/
CC(=O)N1CCc2c(sc(NC(=O)c3ccc(S(=O)(=O)N(C)C)cc3)c2C#N)C1,-16.2,0.8,/,/,1,-1.3
COC(=O)c1scc(C)c1NC(=O)C1CCCCC1,/,/,-10.1,-3.9,1,/
SMILES,SF-1 act,TNAP act DEA,Mac1 fbg inh,Mac1 fbg enh,MT1-MMP txn act,RORa activator
Cc1ccc(S(=O)(=O)Nc2ccccc2/C=N/c2nc3ccccc3n2C)cc1,/,/,26.4,-5.4,/,/
COc1cc(NC(=O)c2cc(C(C)C)on2)c(OC)cc1Cl,/,/,7.5,-3.2,/,/
COc1ccc(-c2nc(C3CCCCC3)no2)cc1OC,56.9*,0.9,11.9,3.8,/,42.1
CCCCc1c(C)c2ccc(OCC(C)=O)cc2oc1=O,74.5*,0.9,6.2,1.2,1.3,20.4
O=C(Nc1ccccc1)OCc1ccccn1,27.7,0.9,-20.1,-2.3,1.6,60.5*
O=C(Nc1ccc(N2CCCCC2)c(Cl)c1)c1cccnc1,75.1*,0.9,4.2,0.5,1.7,38.5
Cc1nc2cc(C(=O)O)ccc2s1,53.3*,0.9,5.4,2.1,1.9,21.0
O=C(Nc1nc(-c2cccs2)cs1)c1ccc(Cl)s1,34.5,1,/,/,1.4,68.5*
